Columns and labels:
Details in all cases: read-out: Inhibition
[1] = Cytotoxicity against human HeLa cells at 30 uM; format: cell-based
Method in brief: (§1)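 MTT assay. Human HeLa (cervix adenocarcinoma), MCF7 (breast adenocarcinoma) and A431 (squamous skin carcinoma) cells were grown in minimal essential medium with 10% foetal bovine serum, antibiotic–antimycotic agents and non-essential amino acids, then seeded in 96-well plates. On day 2 the medium was replaced with compound-containing medium (DMSO final ≤0.1%). Exposure lasted 72 h, followed by 4 h MTT and DMSO solubilization of the formazan.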

[2] = Cytotoxicity against human MCF7 cells at 30 uM; format: cell-based; method in brief: as §1
[3] = Cytotoxicity against human A431 cells at 30 uM; format: cell-based, A-431; method in brief: as §1

Structure (SMILES): CNC(=S)NCc1cc2ccccc2[nH]1
- cytotoxicity at 30 µM [1]: < 10%
- cytotoxicity at 30 µM [2]: < 10%
- cytotoxicity at 30 µM [3]: < 10%

Structure (SMILES): CSC(=S)NCc1cc2ccccc2[nH]1 [ISOBRASSININ]
- cytotoxicity at 30 µM [1]: 83.6%
- cytotoxicity at 30 µM [2]: 86.2%
- cytotoxicity at 30 µM [3]: 78.6%

Structure (SMILES): S=C(NCc1cc2ccccc2[nH]1)Nc1ccccc1
- cytotoxicity at 30 µM [1]: 50%
- cytotoxicity at 30 µM [2]: 57.4%
- cytotoxicity at 30 µM [3]: 45.7%

Structure (SMILES): CSC(=S)NCc1c[nH]c2ccccc12 [BRASSININ]
- cytotoxicity at 30 µM [1]: 25.2%
- cytotoxicity at 30 µM [2]: 21.5%

Structure (SMILES): CSC1=NCc2[nH]c3ccccc3c2S1 [ISOCYCLOBRASSININ]
- cytotoxicity at 30 µM [1]: 44.5%
- cytotoxicity at 30 µM [2]: < 10%
- cytotoxicity at 30 µM [3]: < 10%

Structure (SMILES): S=C(NCc1cc2ccccc2[nH]1)SCc1ccccc1
- cytotoxicity at 30 µM [1]: 76.1%
- cytotoxicity at 30 µM [2]: 89%
- cytotoxicity at 30 µM [3]: 70.7%

Structure (SMILES): c1ccc(CSC2=NCc3[nH]c4ccccc4c3S2)cc1
- cytotoxicity at 30 µM [1]: 45.8%
- cytotoxicity at 30 µM [2]: 37.3%
